ChEMBL document CHEMBL1240354, “Efficacy of posaconazole against three clinical Aspergillus fumigatus isolates with mutations in the cyp51A gene” (Antimicrob Agents Chemother, 2010)
≈ marks a conversion by molar mass, not a printed value.

How the values were obtained:
Aspergillus fumigatus [1] = assay: Antifungal activity against Aspergillus fumigatus isolate V52-35 harboring TR L98H mutation in Cyp51A protein by broth microdilution method; format: functional
How it was run: (§1)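 Broth microdilution followed CLSI M38A. Isolates were stored in 10% glycerol broth at −80°C and revived on Sabouraud dextrose agar with 0.02% chloramphenicol for 5 to 7 days at 35°C before testing.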

Aspergillus fumigatus [2] = assay: Antifungal activity against Aspergillus fumigatus isolate V59-73 harboring G54W mutation in Cyp51A protein by broth microdilution method; format: functional; how it was run: as §1
Aspergillus fumigatus [3] = assay: Antifungal activity against Aspergillus fumigatus isolate AZN 8196 harboring wild type Cyp51A protein by broth microdilution method; format: functional; how it was run: as §1
Aspergillus fumigatus [4] = assay: Antifungal activity against Aspergillus fumigatus isolate V28-77 harboring M220I mutation in Cyp51A protein by broth microdilution method; format: functional; how it was run: as §1
[5] = AUC in CD1 mouse infected with wild type Aspergillus fumigatus at 4 mg/kg, po qd for 14 days measured after 24 hrs post last dose by HPLC analysis; format: ADME, organism-based; design: time < 24 hr, dose 4 mg/kg, route oral; settings: plasma
How it was run: (§2)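 Female CD-1 mice (4-5 weeks, 20-22 g) were infected via the lateral tail vein with the wild-type isolate. Oral posaconazole was given once daily from 24 h. On treatment day 2, orbital blood was taken predose and 0.5-24 h postdose, 3 mice per time point. Plasma was assayed by HPLC-fluorescence. Cmax was observed directly. AUC0–24 used the log-linear trapezoidal rule, and CL = dose/AUC0–24.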

[6] = Tmax in CD1 mouse infected with wild type Aspergillus fumigatus at 4 mg/kg, […] by HPLC analysis; format: ADME, organism-based; design: dose 4 mg/kg, route oral; settings: in vivo, po
Aspergillus fumigatus [7] = assay: Antifungal activity against Aspergillus fumigatus isolate V52-35 harboring TR L98H mutation in Cyp51A protein infected in CD1 mouse assessed as increase in mouse survival rate administered orally qd for 14 days measured on day 15 post fungal infection; format: functional, organism-based
How it was run: (§3)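 Female CD-1 mice (4-5 weeks, 20-25 g, 11 per group) received an LD90 conidial inoculum of each isolate IV via the tail vein. Conidia were harvested in PBS/0.1% Tween 80, gauze-filtered and hemacytometer-counted. Posaconazole oral solution (1, 4, 16, 64 mg/kg) was given by gavage once daily for 14 days from 24 h post-infection; controls received saline. Survival was compared by log rank test, with survivors euthanized on day 15.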

[8] = AUC in CD1 mouse infected with wild type Aspergillus fumigatus at 16 mg/kg, po qd for 14 days measured after 24 hrs post last dose by HPLC analysis; format: ADME, organism-based; design: time < 24 hr, dose 16 mg/kg, route oral; settings: plasma; how it was run: as §2
[9] = Plasma concentration in CD1 mouse infected with wild type Aspergillus fumigatus at 64 mg/kg, […] by HPLC analysis; format: ADME, organism-based; design: dose 64 mg/kg, route oral; settings: po
Mus musculus [10] = assay: Dose normalised AUC in CD1 mouse infected with wild type Aspergillus fumigatus at 64 mg/kg, po qd for 14 days measured after 24 hrs post last dose by HPLC analysis; format: ADME, organism-based; design: time < 24 hr, dose 64 mg/kg, route oral; settings: in vivo; how it was run: as §2
[11] = Plasma concentration in CD1 mouse infected with wild type Aspergillus fumigatus at 16 mg/kg, […] by HPLC analysis; format: ADME, organism-based; design: dose 16 mg/kg, route oral; settings: po
Mus musculus [12] = assay: Dose normalised AUC in CD1 mouse infected with wild type Aspergillus fumigatus at 4 mg/kg, po qd for 14 days measured after 24 hrs post last dose by HPLC analysis; format: ADME, organism-based; design: time < 24 hr, dose 4 mg/kg, route oral; settings: in vivo; how it was run: as §2
[13] = AUC in CD1 mouse infected with wild type Aspergillus fumigatus at 1 mg/kg, po qd for 14 days measured after 24 hrs post last dose by HPLC analysis; format: ADME, organism-based; design: time < 24 hr, dose 1 mg/kg, route oral; settings: plasma; how it was run: as §2
[14] = Plasma concentration in CD1 mouse infected with wild type Aspergillus fumigatus at 1 mg/kg, […] by HPLC analysis; format: ADME, organism-based; design: dose 1 mg/kg, route oral; settings: po
[15] = Apparent oral clearance in CD1 mouse infected with wild type Aspergillus fumigatus at 1 mg/kg, po qd for 14 days measured after 24 hrs post last dose by HPLC analysis; format: ADME, organism-based; design: dose 1 mg/kg, route oral; settings: in vivo; how it was run: as §2
Aspergillus fumigatus [16] = assay: Antifungal activity against Aspergillus fumigatus isolate V59-73 harboring G54W mutation in Cyp51A protein infected in CD1 mouse assessed as increase in mouse survival rate administered orally qd for 14 days measured on day 15 post fungal infection; format: functional; how it was run: as §3
[17] = Tmax in CD1 mouse infected with wild type Aspergillus fumigatus at 16 mg/kg, […] by HPLC analysis; format: ADME, organism-based; design: dose 16 mg/kg, route oral; settings: in vivo, po
[18] = Tmax in CD1 mouse infected with wild type Aspergillus fumigatus at 1 mg/kg, […] by HPLC analysis; format: ADME, organism-based; design: dose 1 mg/kg, route oral; settings: in vivo, po
Aspergillus fumigatus [19] = assay: Antifungal activity against Aspergillus fumigatus isolate V52-35 harboring TR L98H mutation in Cyp51A protein infected in CD1 mouse assessed as 50% effective pharmacodynamic index administered orally qd for 14 days measured post last dose; format: functional
How it was run: (§4)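 EI50 came from fitting a variable-slope Hill equation to AUC0–24/MIC ratio versus 14-day survival. AUCs were taken from the PK study in wild-type-infected mice at each dose (1-64 mg/kg oral, once daily). Ratios were log10-transformed before analysis.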

[20] = Cmax in CD1 mouse infected with wild type Aspergillus fumigatus at 64 mg/kg, po qd for 14 days measured after 24 hrs post last dose by HPLC analysis; format: ADME, organism-based; design: dose 64 mg/kg, route oral; settings: in vivo; how it was run: as §2
[21] = Apparent oral clearance in CD1 mouse infected with wild type Aspergillus fumigatus at 16 mg/kg, po qd for 14 days measured after 24 hrs post last dose by HPLC analysis; format: ADME, organism-based; design: dose 16 mg/kg, route oral; settings: in vivo; how it was run: as §2
[22] = Tmax in CD1 mouse infected with wild type Aspergillus fumigatus at 64 mg/kg, […] by HPLC analysis; format: ADME, organism-based; design: dose 64 mg/kg, route oral; settings: in vivo, po
Aspergillus fumigatus [23] = assay: Antifungal activity against wild type Aspergillus fumigatus infected in CD1 mouse assessed as increase in mouse survival rate administered orally qd for 14 days measured on day 15 post fungal infection; format: functional, organism-based; how it was run: as §3
[24] = Apparent oral clearance in CD1 mouse infected with wild type Aspergillus fumigatus at 4 mg/kg, po qd for 14 days measured after 24 hrs post last dose by HPLC analysis; format: ADME, organism-based; design: dose 4 mg/kg, route oral; settings: in vivo; how it was run: as §2
[25] = AUC in CD1 mouse infected with wild type Aspergillus fumigatus at 64 mg/kg, po qd for 14 days measured after 24 hrs post last dose by HPLC analysis; format: ADME, organism-based; design: time < 24 hr, dose 64 mg/kg, route oral; settings: plasma; how it was run: as §2
[26] = Apparent oral clearance in CD1 mouse infected with wild type Aspergillus fumigatus at 64 mg/kg, po qd for 14 days measured after 24 hrs post last dose by HPLC analysis; format: ADME, organism-based; design: dose 64 mg/kg, route oral; settings: in vivo; how it was run: as §2
[27] = Plasma concentration in CD1 mouse infected with wild type Aspergillus fumigatus at 4 mg/kg, […] by HPLC analysis; format: ADME, organism-based; design: dose 4 mg/kg, route oral; settings: po
Aspergillus fumigatus [28] = assay: Antifungal activity against Aspergillus fumigatus isolate V28-77 harboring M220I mutation in Cyp51A protein infected in CD1 mouse assessed as increase in mouse survival rate administered orally qd for 14 days measured on day 15 post fungal infection; format: functional, organism-based; how it was run: as §3
Mus musculus [29] = assay: Dose normalised AUC in CD1 mouse infected with wild type Aspergillus fumigatus at 16 mg/kg, po qd for 14 days measured after 24 hrs post last dose by HPLC analysis; format: ADME, organism-based; design: time < 24 hr, dose 16 mg/kg, route oral; settings: in vivo; how it was run: as §2
[30] = Cmax in CD1 mouse infected with wild type Aspergillus fumigatus at 16 mg/kg, po qd for 14 days measured after 24 hrs post last dose by HPLC analysis; format: ADME, organism-based; design: dose 16 mg/kg, route oral; settings: in vivo; how it was run: as §2
Aspergillus fumigatus [31] = assay: Antifungal activity against Aspergillus fumigatus isolate V28-77 harboring M220I mutation in Cyp51A protein infected in CD1 mouse assessed as 50% effective pharmacodynamic index administered orally qd for 14 days measured post last dose; format: functional; how it was run: as §4
Aspergillus fumigatus [32] = assay: Ratio of AUC to MIC for wild type Aspergillus fumigatus infected in CD1 mouse; format: functional
How it was run: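 The ratio was calculated as AUC0–24 from the mouse PK study (oral posaconazole once daily, 1 to 64 mg/kg) divided by the CLSI M38A broth microdilution MIC.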

Mus musculus [33] = assay: Dose normalised AUC in CD1 mouse infected with wild type Aspergillus fumigatus at 1 mg/kg, po qd for 14 days measured after 24 hrs post last dose by HPLC analysis; format: ADME, organism-based; design: time < 24 hr, dose 1 mg/kg, route oral; settings: in vivo; how it was run: as §2
[34] = Cmax in CD1 mouse infected with wild type Aspergillus fumigatus at 4 mg/kg, po qd for 14 days measured after 24 hrs post last dose by HPLC analysis; format: ADME, organism-based; design: dose 4 mg/kg, route oral; settings: in vivo; how it was run: as §2
[35] = Cmax in CD1 mouse infected with wild type Aspergillus fumigatus at 1 mg/kg, po qd for 14 days measured after 24 hrs post last dose by HPLC analysis; format: ADME, organism-based; design: dose 1 mg/kg, route oral; settings: in vivo; how it was run: as §2

## CC[C@H](C)C[C@H](C)CCCCCCCCC(=O)N[C@H]1C[C@@H](O)[C@@H](NCCN)NC(=O)[C@@H]2[C@@H](O)CCN2C(=O)[C@H]([C@H](O)CCN)NC(=O)[C@H]([C@H](O)[C@@H](O)c2ccc(O)cc2)NC(=O)[C@@H]2C[C@@H](O)CN2C(=O)[C@H]([C@@H](C)O)NC1=O [CASPOFUNGIN]
Aspergillus fumigatus [1]; read-out: MEC
  minimal effective concentration: 0.25 µg/mL
Aspergillus fumigatus [2]; read-out: MEC
  minimal effective concentration: 0.25 µg/mL
Aspergillus fumigatus [3]; read-out: MEC
  minimal effective concentration: 0.25 µg/mL
Aspergillus fumigatus [4]; read-out: MEC
  minimal effective concentration: 0.25 µg/mL

## CCC(C)n1ncn(-c2ccc(N3CCN(c4ccc(OCC5COC(Cn6cncn6)(c6ccc(Cl)cc6Cl)O5)cc4)CC3)cc2)c1=O (configuration not stated) [ITRACONAZOLE]
Aspergillus fumigatus [1]
  MIC: > 16 µg/mL
Aspergillus fumigatus [2]
  MIC: > 16 µg/mL
Aspergillus fumigatus [3]
  MIC: 0.125 µg/mL (≈ 0.177 µM)
Aspergillus fumigatus [4]
  MIC: > 16 µg/mL

## C[C@@H]1[C@H](O)[C@@H](C)/C=C/C=C/C=C/C=C/C=C/C=C/C=C/[C@H](O[C@@H]2O[C@H](C)[C@@H](O)[C@H](N)[C@@H]2O)C[C@@H]2O[C@](O)(C[C@@H](O)C[C@@H](O)[C@H](O)CC[C@@H](O)C[C@@H](O)CC(=O)O[C@H]1C)C[C@H](O)[C@H]2C(=O)O [AMPHOTERICIN B]
Aspergillus fumigatus [1]
  MIC: 0.5 µg/mL (≈ 0.541 µM)
Aspergillus fumigatus [2]
  MIC: 0.5 µg/mL (≈ 0.541 µM)
Aspergillus fumigatus [3]
  MIC: 0.5 µg/mL (≈ 0.541 µM)
Aspergillus fumigatus [4]
  MIC: 0.5 µg/mL (≈ 0.541 µM)

## C[C@@H](c1ncncc1F)[C@](O)(Cn1cncn1)c1ccc(F)cc1F [VORICONAZOLE]
Aspergillus fumigatus [1]
  MIC: 2 µg/mL (≈ 5.73 µM)
Aspergillus fumigatus [2]
  MIC: 0.125 µg/mL (≈ 0.358 µM)
Aspergillus fumigatus [3]
  MIC: 0.25 µg/mL (≈ 0.716 µM)
Aspergillus fumigatus [4]
  MIC: 0.25 µg/mL (≈ 0.716 µM)

## CC[C@@H]([C@H](C)O)n1ncn(-c2ccc(N3CCN(c4ccc(OC[C@@H]5CO[C@@](Cn6cncn6)(c6ccc(F)cc6F)C5)cc4)CC3)cc2)c1=O [POSACONAZOLE]
[5]
  AUC at 24 h: 45.1 µg·h/mL
[6]
  Tmax: 2 h
Aspergillus fumigatus [7]
  Activity: Dose-dependent effect
[8]
  AUC at 24 h: 159 µg·h/mL
[9]
  concentration: 9330 ng/mL
Mus musculus [10]
  AUC: 4.64 kg·h/L
Aspergillus fumigatus [1]
  MIC: 0.5 µg/mL (≈ 0.713 µM)
[11]
  concentration: 2700 ng/mL
Mus musculus [12]
  AUC: 11.3 kg·h/L
[13]
  AUC at 24 h: 10.2 µg·h/mL
[14]
  concentration: 110 ng/mL
[15]
  CL/F: 1.67 mL/min/kg
Aspergillus fumigatus [16]
  Activity: Dose-dependent effect
Aspergillus fumigatus [16]; isolate V59-73, po
  ED50: 29 mg/kg
[17]
  Tmax: 8 h
[18]
  Tmax: 4 h
Aspergillus fumigatus [2]
  MIC: > 16 µg/mL
Aspergillus fumigatus [19]
  Activity: 321
[20]
  Cmax: 17800 ng/mL
[21]
  CL/F: 1.67 mL/min/kg
[22]
  Tmax: 8 h
Aspergillus fumigatus [23]
  Activity: Dose-dependent effect
[24]
  CL/F: 1.5 mL/min/kg
[25]
  AUC at 24 h: 297 µg·h/mL
[26]
  CL/F: 3.67 mL/min/kg
[27]
  concentration: 940 ng/mL
Aspergillus fumigatus [3]
  MIC: 0.031 µg/mL (≈ 0.0442 µM)
Aspergillus fumigatus [28]
  Activity: Dose-dependent effect
Mus musculus [29]
  AUC: 9.96 kg·h/L
[30]
  Cmax: 9030 ng/mL
Aspergillus fumigatus [31]
  Activity: 321
Aspergillus fumigatus [4]
  MIC: 0.5 µg/mL (≈ 0.713 µM)
Aspergillus fumigatus [32]
  RatioAUC/MIC: 1000
Mus musculus [33]
  AUC: 10.2 kg·h/L
[34]
  Cmax: 3110 ng/mL
[35]
  Cmax: 980 ng/mL
